Results as given in ChEMBL document CHEMBL5724801, “EUbOPEN Chemogenomics Library - Multiplex” (2024).
Where “and” joins values, the source holds several entries; their conditions need not be identical. Identical values can stand only once.

The molecules below were run on U2OS (assay: Multiplex assay against U2OS). Settings: human, 12 h, 1 µM, compound concentration 1 uM.
Assay type: toxicity, cell-based
Procedure, shortened: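 Cells stained live at seeding with Hoechst33342, BioTracker Green Microtubule Cytoskeleton Dye, MitoTracker Red and Annexin V Alexa Fluor 680 were imaged on a CQ1 microscope at 37°C and 5% CO2 after compound addition. Their classification by CellPathfinder machine-learning gating ran from Hoechst high-intensity objects versus normal cells, to healthy, pyknosed or fragmented nuclei among normal cells, to mitotic or apoptotic among pyknosed cells. Tubulin, mitochondrial-mass and membrane-permeability phenotypes are per cents of healthy-nucleus cells.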

| SMILES | Population Apoptotic (%) | Population Fragmented Nuclei (%) | Population Healthy Nuclei (%) | Population Hoechst High Intensity Objects (%) | Population Membrane Permeable-Phenotype (%) | Population Mitotic Cells (%) | Population Normal (%) | Population Pyknosed Nuclei (%) | Population Tubulin-Different-Phenotype (%) | Total Cell Count |
| --- | --- | --- | --- | --- | --- | --- | --- | --- | --- | --- |
| Cl.Cl.N#Cc1ccc(O[C@@H]2c3ccccc3C[C@H]2N2CCC[C@@H](N)C2)c(Cl)c1 | 27.27% and 23.68% | 3.65% and 1.32% | 79.64% and 73.51% | 0% | 24.05% and 54.05% | 72.73% and 76.32% | 100% | 16.72% and 25.17% | 57.25% and 71.17% | 329 and 151 |
| CN(C)CCCc1cc(C(=O)Nc2ccc(-c3ccncc3)cc2)ccc1O.Cl.Cl | 89% and 100% | 29% and 10% | 60% and 75% | 2% and 0% | 6% and 2% | 10% and 0% | 97% and 99% | 9% and 13% | 3% and 0% | 199 and 124 |

Same assay, conditions: human, 12 h, 1 µM, compound concentration 1 uM

| SMILES | Population Mitochondria Different-Phenotype (%) |
| --- | --- |
| CN(C)CCCc1cc(C(=O)Nc2ccc(-c3ccncc3)cc2)ccc1O.Cl.Cl | 0% and 1% |

Same assay, conditions: human, 12 h, 10 µM, compound concentration 10 uM

| SMILES | Population Apoptotic (%) | Population Fragmented Nuclei (%) | Population Healthy Nuclei (%) | Population Hoechst High Intensity Objects (%) | Population Membrane Permeable-Phenotype (%) | Population Mitochondria Different-Phenotype (%) | Population Mitotic Cells (%) | Population Normal (%) | Population Pyknosed Nuclei (%) | Population Tubulin-Different-Phenotype (%) |
| --- | --- | --- | --- | --- | --- | --- | --- | --- | --- | --- |
| Cl.Cl.N#Cc1ccc(O[C@@H]2c3ccccc3C[C@H]2N2CCC[C@@H](N)C2)c(Cl)c1 | 46.21% and 25.32% | 4.14% and 2.88% | 56.8% and 40.29% | 0% | 11.98% and 32.14% | 63.54% and 89.29% | 53.79% and 74.68% | 100% | 39.05% and 56.83% | 88.02% and 89.29% |
| CN(C)CCCc1cc(C(=O)Nc2ccc(-c3ccncc3)cc2)ccc1O.Cl.Cl | 77% and 42% | 28% and 24% | 62% and 63% | 4% and 1% | 7% and 4% | 1% and 8% | 22% and 57% | 95% and 98% | 9% and 12% | 2% |

Same assay, conditions: human, 12 h, 10 µM, compound concentration 10 uM

| SMILES | Total Cell Count |
| --- | --- |
| Cl.Cl.N#Cc1ccc(O[C@@H]2c3ccccc3C[C@H]2N2CCC[C@@H](N)C2)c(Cl)c1 | 338 and 139 |
| CN(C)CCCc1cc(C(=O)Nc2ccc(-c3ccncc3)cc2)ccc1O.Cl.Cl | 237 and 113 |

Same assay, conditions: human, 24 h, 1 µM, compound concentration 1 uM

| SMILES | Population Apoptotic (%) | Population Fragmented Nuclei (%) | Population Healthy Nuclei (%) | Population Hoechst High Intensity Objects (%) | Population Membrane Permeable-Phenotype (%) | Population Mitotic Cells (%) | Population Normal (%) | Population Pyknosed Nuclei (%) | Population Tubulin-Different-Phenotype (%) | Total Cell Count |
| --- | --- | --- | --- | --- | --- | --- | --- | --- | --- | --- |
| Cl.Cl.N#Cc1ccc(O[C@@H]2c3ccccc3C[C@H]2N2CCC[C@@H](N)C2)c(Cl)c1 | 47.5% and 39.47% | 2.74% and 2.58% | 77.31% and 72.9% | 0% | 19.35% and 35.4% | 52.5% and 60.53% | 100% | 19.95% and 24.52% | 32.58% and 69.03% | 401 and 155 |
| CN(C)CCCc1cc(C(=O)Nc2ccc(-c3ccncc3)cc2)ccc1O.Cl.Cl | 100% and 94% | 28% and 11% | 65% and 77% | 2% and 4% | 5% and 7% | 0% and 5% | 97% and 95% | 6% and 11% | 3% and 5% | 247 and 178 |

Same assay, conditions: human, 24 h, 1 µM, compound concentration 1 uM

| SMILES | Population Mitochondria Different-Phenotype (%) |
| --- | --- |
| CN(C)CCCc1cc(C(=O)Nc2ccc(-c3ccncc3)cc2)ccc1O.Cl.Cl | 2% and 5% |

Same assay, conditions: human, 24 h, 10 µM, compound concentration 10 uM

| SMILES | Population Apoptotic (%) | Population Fragmented Nuclei (%) | Population Healthy Nuclei (%) | Population Hoechst High Intensity Objects (%) | Population Membrane Permeable-Phenotype (%) | Population Mitochondria Different-Phenotype (%) | Population Mitotic Cells (%) | Population Normal (%) | Population Pyknosed Nuclei (%) | Population Tubulin-Different-Phenotype (%) |
| --- | --- | --- | --- | --- | --- | --- | --- | --- | --- | --- |
| Cl.Cl.N#Cc1ccc(O[C@@H]2c3ccccc3C[C@H]2N2CCC[C@@H](N)C2)c(Cl)c1 | 64.9% and 68.09% | 3.82% and 4.96% | 51.76% and 28.37% | 0% | 9.09% and 12.5% | 73.3% and 92.5% | 35.1% and 31.91% | 100% | 44.41% and 66.67% | 88.64% and 90% |
| CN(C)CCCc1cc(C(=O)Nc2ccc(-c3ccncc3)cc2)ccc1O.Cl.Cl | 72% and 66% | 28% and 21% | 58% and 63% | 4% and 0% | 6% and 4% | 3% and 8% | 27% and 33% | 95% and 100% | 13% and 15% | 1% and 2% |

Same assay, conditions: human, 24 h, 10 µM, compound concentration 10 uM

| SMILES | Total Cell Count |
| --- | --- |
| Cl.Cl.N#Cc1ccc(O[C@@H]2c3ccccc3C[C@H]2N2CCC[C@@H](N)C2)c(Cl)c1 | 340 and 141 |
| CN(C)CCCc1cc(C(=O)Nc2ccc(-c3ccncc3)cc2)ccc1O.Cl.Cl | 257 and 118 |

Same assay, conditions: human, 48 h, 1 µM, compound concentration 1 uM

| SMILES | Population Apoptotic (%) | Population Fragmented Nuclei (%) | Population Healthy Nuclei (%) | Population Hoechst High Intensity Objects (%) | Population Mitotic Cells (%) | Population Normal (%) | Population Pyknosed Nuclei (%) | Population Membrane Permeable-Phenotype (%) | Population Mitochondria Different-Phenotype (%) | Population Tubulin-Different-Phenotype (%) |
| --- | --- | --- | --- | --- | --- | --- | --- | --- | --- | --- |
| Cl.Cl.N#Cc1ccc(O[C@@H]2c3ccccc3C[C@H]2N2CCC[C@@H](N)C2)c(Cl)c1 | 60.55% and 72.41% | 2.44% and 3.43% | 79.8% and 63.43% | 0 | 39.45% and 27.59% | 100 | 17.75% and 33.14% | – | – | – |
| CN(C)CCCc1cc(C(=O)Nc2ccc(-c3ccncc3)cc2)ccc1O.Cl.Cl | 88% and 93% | 25% and 15% | 69% and 71% | 3 | 11% and 6% | 96 | 5% and 13% | 5% and 7% | 3 | 3% and 4% |

Same assay, conditions: human, 48 h, 1 µM, compound concentration 1 uM

| SMILES | Total Cell Count |
| --- | --- |
| CN(C)CCCc1cc(C(=O)Nc2ccc(-c3ccncc3)cc2)ccc1O.Cl.Cl | 338 and 259 |

Same assay, conditions: human, 48 h, 10 µM, compound concentration 10 uM

| SMILES | Population Apoptotic (%) | Population Fragmented Nuclei (%) | Population Healthy Nuclei (%) | Population Hoechst High Intensity Objects (%) | Population Membrane Permeable-Phenotype (%) | Population Mitochondria Different-Phenotype (%) | Population Normal (%) | Population Pyknosed Nuclei (%) | Population Tubulin-Different-Phenotype (%) | Total Cell Count |
| --- | --- | --- | --- | --- | --- | --- | --- | --- | --- | --- |
| Cl.Cl.N#Cc1ccc(O[C@@H]2c3ccccc3C[C@H]2N2CCC[C@@H](N)C2)c(Cl)c1 | 73.29% and 91.21% | 7.46% and 4.9% | 56.22% and 31.47% | 0% and 0.69% | 5.75% and 15.56% | 52.21% and 86.67% | 100% and 99.31% | 36.32% and 63.64% | 66.37% and 84.44% | 402 and 144 |
| CN(C)CCCc1cc(C(=O)Nc2ccc(-c3ccncc3)cc2)ccc1O.Cl.Cl | 74% and 68% | 25% and 20% | 61% and 63% | 5% and 4% | 5% and 13% | 3% and 8% | 94% and 95% | 12% and 16% | 5% and 9% | 352 and 160 |

Same assay, conditions: human, 48 h, 10 µM, compound concentration 10 uM

| SMILES | Population Mitotic Cells (%) |
| --- | --- |
| CN(C)CCCc1cc(C(=O)Nc2ccc(-c3ccncc3)cc2)ccc1O.Cl.Cl | 25% and 32% |
